Results as given in ChEMBL document CHEMBL1240328, “Selective compounds define Hsp90 as a major inhibitor of apoptosis in small-cell lung cancer” (Nat Chem Biol, 2007).
Calls of active or inactive are those of the source.

Key:
[1] = biological target: Heat shock protein HSP 90-beta (Homo sapiens) (UniProt P08238); experiment: Inhibition of HSP90-mediated proliferation of human SKBR3cells after 72 hrs by sulforhodamine B assay
[2] = biological target: Heat shock protein HSP 90-beta (Homo sapiens) (UniProt P08238); experiment: Binding affinity to HSP90 in human SKBR3 cells after 24 hrs by fluorescence polarization assay; conditions: SK-BR-3
[3] = biological target: Heat shock protein HSP 90-beta (Homo sapiens) (UniProt P08238); experiment: Inhibition of HSP90 in chemo-resistant human SKI-AC3 cells at 100 uM after 24 hrs by fluorescence polarization assay; format: cell-based
How it was run: (§1)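 Competitive fluorescence polarization in lysates of H69AR, SKI-AC3 and WBA cells, prepared in HFB buffer pH 7.3 and normalized to Hsp90. Tracer was 3 nM Cy3B-geldanamycin, with incubation for 24 h at 4 °C. EC50 was defined as 50% tracer displacement.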

[4] = biological target: Heat shock protein HSP 90-beta (Homo sapiens) (UniProt P08238); experiment: Inhibition of HSP90 in chemo-resistant human WBA cells at 100 uM after 24 hrs by fluorescence polarization assay; format: cell-based
How it was run: as §1

[5] = biological target: Heat shock protein HSP 90-beta (Homo sapiens) (UniProt P08238); experiment: Binding affinity to HSP90 in human NCI-H187 cells after 24 hrs by fluorescence polarization assay
[6] = biological target: Heat shock protein HSP 90-beta (Homo sapiens) (UniProt P08238); experiment: Binding affinity to HSP90 in human NCI-H510 cells after 24 hrs by fluorescence polarization assay; format: cell-based
[7] = biological target: Heat shock protein HSP 90-beta (Homo sapiens) (UniProt P08238); experiment: Inhibition of HSP90-mediated antiapoptotic activity in human H69AR cells assessed as induction of cell growth arrest at 10 after 96 hrs by propidium iodide staining-based flow cytometry
[8] = biological target: Heat shock protein HSP 90-beta (Homo sapiens) (UniProt P08238); experiment: Inhibition of HSP90-mediated proliferation of human NCI-H146 cells at 0.3 to 0.5 uM after 72 to 96 hrs by intracellular ATP level assay
[9] = biological target: Heat shock protein HSP 90-beta (Homo sapiens) (UniProt P08238); experiment: Binding affinity to HSP90 in human NCI-N417 cells after 24 hrs by fluorescence polarization assay; format: cell-based; conditions: NCI-H417
[10] = Drug level in tumor of human NCI-N417 cell-xenograft athymic mouse model at 75 mg/kg, ip administered as single dose after 6 hrs by HPLC/MS/MS analysis; format: ADME, organism-based, Neoplasm; design: dose 75 mg/kg, route intraperitoneal; conditions: in vivo
How it was run: (§2)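 Nude mice bearing NCI-N417 xenografts received a single i.p. dose of 75 mg kg–1. Animals (n = 3) were killed at set times from 3 to 36 h. Tumors and brains were harvested and halved, and tumor drug content was quantified by HPLC/MS/MS.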

[11] = Drug level in tumor of human NCI-N417 cell-xenograft athymic mouse model at 75 mg/kg, ip administered as single dose after 12 hrs by HPLC/MS/MS analysis; format: ADME, organism-based, Neoplasm; design: dose 75 mg/kg, route intraperitoneal; conditions: in vivo
How it was run: as §2

NCI-H417 [12] = experiment: Anticancer activity against human NCI-N417 cells xenografted in ip dosed athymic mouse assessed as tumor caspase-3 cleavage administered daily for 5 consecutive days measured after 12 hrs post last dose by immunohistochemistry; format: functional, organism-based
How it was run: (§3)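 Nude athymic (nu/nu) mice carrying NCI-N417 xenografts (cells injected with Matrigel), treated once tumors were 7–9 mm in diameter. Dosing was five consecutive daily i.p. doses of 100 mg kg–1, and mice were killed 12 h after the last dose (n = 2). Tumors were analyzed by immunohistochemistry for cleaved caspase-3, Ki-67 and p-Akt, with vehicle-treated tumors as comparison.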

[13] = Drug level in tumor of human NCI-N417 cell-xenograft athymic mouse model at 75 mg/kg, ip administered as single dose after 8 hrs by HPLC/MS/MS analysis; format: ADME, organism-based, Neoplasm; design: dose 75 mg/kg, route intraperitoneal; conditions: in vivo
How it was run: as §2

[14] = biological target: Heat shock protein HSP 90-beta (Homo sapiens) (UniProt P08238); experiment: Binding affinity to HSP90 in human NCI-H69 cells after 24 hrs by fluorescence polarization assay
NCI-H417 [15] = experiment: Anticancer activity against human NCI-N417 cells xenografted in athymic mouse assessed as tumor growth inhibition at nontoxic dose administered ip daily for 5 consecutive days measured on day 20 post tumor implantation; format: functional, organism-based
How it was run: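 Nude athymic mice (n = 4) bearing NCI-N417 tumors of V = 50–90 mm3 were dosed i.p. and tumor growth was monitored. Results are given as mean ± s.d.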

[16] = biological target: Heat shock protein HSP 90-beta (Homo sapiens) (UniProt P08238); experiment: Inhibition of HSP90-mediated antiapoptotic activity in human WBA cells assessed as induction of cell growth arrest at 10 after 96 hrs by propidium iodide staining-based flow cytometry
[17] = biological target: Heat shock protein HSP 90-beta (Homo sapiens) (UniProt P08238); experiment: Binding affinity to HSP90 in human NCI-H209 cells after 24 hrs by fluorescence polarization assay; format: cell-based
[18] = biological target: Heat shock protein HSP 90-beta (Homo sapiens) (UniProt P08238); experiment: Binding affinity to HSP90 in human NCI-H146 cells after 24 hrs by fluorescence polarization assay; format: cell-based
NCI-H417 [19] = experiment: Anticancer activity against human NCI-N417 cells xenografted in athymic mouse assessed as decrease in tumor Akt activity at 75 mg/kg, ip administered as single dose measured after 36 hrs post dose by Western blot
[20] = biological target: Heat shock protein HSP 90-beta (Homo sapiens) (UniProt P08238); experiment: Inhibition of HSP90-mediated antiapoptotic activity in human SKI-AC3 cells assessed as induction of cell growth arrest at 10 after 96 hrs by propidium iodide staining-based flow cytometry
[21] = biological target: Heat shock protein HSP 90-beta (Homo sapiens) (UniProt P08238); experiment: Inhibition of HSP90-mediated proliferation of human NCI-N417 cells at 0.3 to 0.5 uM after 72 to 96 hrs by sulforhodamine B assay; format: cell-based; conditions: NCI-H417
[22] = Drug level in tumor of human NCI-N417 cell-xenograft athymic mouse model at 75 mg/kg, ip administered as single dose after 36 hrs by HPLC/MS/MS analysis; format: ADME, organism-based, Neoplasm; design: dose 75 mg/kg, route intraperitoneal; conditions: in vivo
How it was run: as §2

[23] = biological target: Heat shock protein HSP 90-beta (Homo sapiens) (UniProt P08238); experiment: Inhibition of HSP90-mediated proliferation of human NCI-H187 cells at 0.3 to 0.5 uM after 72 to 96 hrs by intracellular ATP level assay
[24] = Drug level in tumor of human NCI-N417 cell-xenograft athymic mouse model at 75 mg/kg, ip administered as single dose after 3 hrs by HPLC/MS/MS analysis; format: ADME, organism-based, Neoplasm; design: dose 75 mg/kg, route intraperitoneal; conditions: in vivo
How it was run: as §2

NCI-H417 [25] = experiment: Anticancer activity against human NCI-N417 cells xenografted in athymic mouse assessed as decrease in tumor Akt activity at 75 mg/kg, ip administered daily for 5 consecutive days measured after 6 hrs post last dose by immunohistochemistry; format: functional, organism-based; design: dose 75 mg/kg
[26] = biological target: Heat shock protein HSP 90-beta (Homo sapiens) (UniProt P08238); experiment: Inhibition of HSP90-mediated proliferation of human NCI-H526 cells at 0.3 to 0.5 uM after 72 to 96 hrs by sulforhodamine B assay; format: cell-based
[27] = biological target: Heat shock protein HSP 90-beta (Homo sapiens) (UniProt P08238); experiment: Inhibition of HSP90-mediated proliferation of human NCI-H510 cells at 0.3 to 0.5 uM after 72 to 96 hrs by intracellular ATP level assay
[28] = biological target: Heat shock protein HSP 90-beta (Homo sapiens) (UniProt P08238); experiment: Binding affinity to HSP90 in human NCI-H526 cells after 24 hrs by fluorescence polarization assay; format: cell-based
[29] = Drug level in tumor of human NCI-N417 cell-xenograft athymic mouse model at 75 mg/kg, ip administered as single dose after 24 hrs by HPLC/MS/MS analysis; format: ADME, organism-based, Neoplasm; design: dose 75 mg/kg, route intraperitoneal; conditions: in vivo
How it was run: as §2

[30] = biological target: Heat shock protein HSP 90-beta (Homo sapiens) (UniProt P08238); experiment: Inhibition of HSP90 in chemo-resistant human H69AR cells at 100 uM after 24 hrs by fluorescence polarization assay; format: cell-based
How it was run: as §1

[31] = biological target: Heat shock protein HSP 90-beta (Homo sapiens) (UniProt P08238); experiment: Inhibition of HSP90-mediated proliferation of human NCI-H69 cells at 0.3 to 0.5 uM after 72 to 96 hrs by intracellular ATP level assay
NCI-H417 [32] = experiment: Anticancer activity against human NCI-N417 cells xenografted in ip dosed athymic mouse assessed as decrease in tumor Akt activity administered daily for 5 consecutive days measured after 12 hrs post last dose by immunohistochemistry; format: functional, organism-based
How it was run: as §3

[33] = biological target: Heat shock protein HSP 90-beta (Homo sapiens) (UniProt P08238); experiment: Inhibition of HSP90-mediated proliferation of human NCI-H209 cells at 0.3 to 0.5 uM after 72 to 96 hrs by intracellular ATP level assay

Chain of Heat shock protein HSP 90-beta (Homo sapiens) (P08238 whole entry): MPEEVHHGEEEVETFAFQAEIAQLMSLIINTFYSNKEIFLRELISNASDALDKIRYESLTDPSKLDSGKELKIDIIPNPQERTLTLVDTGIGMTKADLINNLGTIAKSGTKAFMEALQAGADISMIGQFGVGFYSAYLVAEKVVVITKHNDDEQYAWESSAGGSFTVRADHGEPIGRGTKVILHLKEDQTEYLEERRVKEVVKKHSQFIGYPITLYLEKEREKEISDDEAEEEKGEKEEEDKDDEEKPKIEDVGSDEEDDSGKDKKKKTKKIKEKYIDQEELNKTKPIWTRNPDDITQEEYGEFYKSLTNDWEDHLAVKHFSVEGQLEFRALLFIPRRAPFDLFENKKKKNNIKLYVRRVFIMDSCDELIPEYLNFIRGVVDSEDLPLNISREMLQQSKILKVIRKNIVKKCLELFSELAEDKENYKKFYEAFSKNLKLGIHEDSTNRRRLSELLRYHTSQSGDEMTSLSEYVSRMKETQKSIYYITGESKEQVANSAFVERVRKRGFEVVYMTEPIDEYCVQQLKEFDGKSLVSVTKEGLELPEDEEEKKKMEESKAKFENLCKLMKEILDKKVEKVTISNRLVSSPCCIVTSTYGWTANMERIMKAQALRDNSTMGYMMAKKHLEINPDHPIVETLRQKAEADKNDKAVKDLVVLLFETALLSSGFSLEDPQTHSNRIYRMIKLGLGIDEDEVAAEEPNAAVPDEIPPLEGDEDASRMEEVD

inhibition [1]: Active
Activity [2]: Active
inhibition [3]: Active
inhibition [4]: Active
Activity [5]: Active
Activity [6]: Active
Activity [7]: Active
inhibition [8]: 50%
Activity [9]: Active
Drug uptake [10]: Active
Drug uptake [11]: Active
Drug uptake [13]: Active
Activity [14]: Active
Activity [16]: Active
Activity [17]: Active
Activity [18]: Active
Activity [20]: Active
inhibition [21]: 50%
Drug uptake [22]: Active
inhibition [23]: 50%
Drug uptake [24]: Active
inhibition [26]: 50%
inhibition [27]: 50%
Activity [28]: Active
Drug uptake [29]: Active
inhibition [30]: Active
inhibition [31]: 50%
inhibition [33]: 50%
SMILES: CC(C)NCCCn1c(Sc2cc3c(cc2I)OCO3)nc2c(N)ncnc21 [PU-H71]
Activity (NCI-H417 [12]): Dose-dependent effect
inhibition (NCI-H417 [15]): Active
Activity (NCI-H417 [19]): Active
Activity (NCI-H417 [25]): Active
inhibition (NCI-H417 [32]): Dose-dependent effect
